# LMPTP block: LMPTP phosphatase inhibitors, primary screen, biochemical, fluorescence intensity, uHTS; recombinant LMPTP-A, OMFP fluorogenic substrate; Low molecular weight phosphotyrosine protein phosphatase (Homo sapiens), P24666; 0.22% of 360,000 active; AID 651560, 2012; inhibition, % at 20 µM;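 active = compounds that cut the enzyme signal by at least half of the control window in the single-dose screen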;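 note: plate controls were DMSO wells with enzyme plus substrate for no effect and substrate without enzyme for full effect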
# Target sequence (P24666 whole entry, looked up): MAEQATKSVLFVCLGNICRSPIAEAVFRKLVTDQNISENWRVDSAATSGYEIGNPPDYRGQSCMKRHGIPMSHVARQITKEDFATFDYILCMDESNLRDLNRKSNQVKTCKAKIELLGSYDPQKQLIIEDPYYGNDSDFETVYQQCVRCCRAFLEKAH
#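 Buffer or medium: Bis-Tris pH 6.0, DTT, detergent; Assay system: LMPTP-A enzyme; Quantity: 0.625 nM enzyme; Detection: endpoint fluorescence intensity; Times: 50 min dark incubation at room temperature; Controls: substrate-only low control, DMSO enzyme-plus-substrate high control; Doses: single 20 µM dose; Read-out: percent inhibition versus substrate-only and uninhibited controls; Reagent: 400 µM OMFP.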
# STEP block: STEP phosphatase inhibitors, primary screen, biochemical, fluorescence intensity, uHTS; Tyrosine-protein phosphatase non-receptor type 5 (Homo sapiens), P54829; recombinant STEP, OMFP fluorogenic substrate; inhibition, % at 20 µM; 0.25% of 360,000 active; AID 588621, 2011;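 active = inhibition at 20 µM, scaled per plate between control wells, above about 37%, limit read from the data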;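 note: 0% = DMSO with enzyme and substrate and 100% = substrate only without enzyme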
#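 System: isolated STEP enzyme; schedule: 20 min enzyme reaction at room temperature, protected from light; medium: Bis-Tris buffer pH 6.0, 2.5 mM DTT, 0.005% Tween 20; signal: fluorescence, 480/540 nm; dosing: single compound dose of 20 µM, 1% DMSO final; also added: OMFP substrate, 25 µM final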
# SUMO1-SIM PPI: modulators of SUMO1 protein-protein interactions, primary screen, biochemical, uHTS | AID 602429, 2012 | 0.33% of 360,000 active | Small ubiquitin-related modifier 1 (Homo sapiens), P63165 | SUMO1 binding to a labelled peptide, TR-FRET, 1 h | inhibition, % at 20 µM; in the data active = inhibition above about 37%
# Target sequence (P63165 whole entry, looked up): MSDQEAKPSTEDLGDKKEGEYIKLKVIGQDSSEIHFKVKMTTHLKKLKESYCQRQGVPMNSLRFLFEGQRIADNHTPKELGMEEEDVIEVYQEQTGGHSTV
# Scp1 inh: Scp-1 phosphatase inhibitors, primary screen, biochemical, colorimetric, uHTS; 0.88% of 340,000 active; inhibition, % at 20 µM; AID 493091, 2011; Carboxy-terminal domain RNA polymerase II polypeptide A small phosphatase 1 (Homo …; Recombinant Scp1, phosphopeptide, malachite green phosphate absorbance;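 active = inhibition above about 50% at 20 µM, limit read from the data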;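 note: plate controls were DMSO wells with enzyme for no effect and wells lacking enzyme for full effect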
#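 Incubation: 45 min enzyme reaction at room temperature / System: truncated SCP-1 phosphatase (76-261aa) / Reagent: Phospho 17-mer peptide substrate / Buffer or medium: Acidic Tris acetate buffer with magnesium and detergent / Signal: absorbance at 630 nm / Doses: one concentration, 20 µM, with 1.0% DMSO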
# DNMT1 block: human DNMT1 methyltransferase inhibitors, primary screen, biochemical, molecular beacon, fluorescence, HinP1I cleavage, uHTS. DNA (cytosine-5)-methyltransferase 1 (Homo sapiens), P26358. inhibition (reported as % activation of signal), % at 10 µM. 0.83% of 360,000 active. AID 588458, 2011; in the data active = inhibition above about 50%
# Rpn11 block: Rpn11 (PSMD14) deubiquitinase inhibitors, primary screen, biochemical, fluorescence polarization, uHTS. 26S proteasome non-ATPase regulatory subunit 14 (Homo sapiens), O00487. human 26S proteasome, Ub4-pepOG fluorescence polarization; 20S core pre-blocked with epoxomicin. inhibition, % at 20 µM. 0.59% of 360,000 active. AID 588493, 2011;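 active = inhibition at 20 µM, scaled to each plate's controls, above about 33%, limit read from the data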
# Target sequence (O00487 whole entry, looked up): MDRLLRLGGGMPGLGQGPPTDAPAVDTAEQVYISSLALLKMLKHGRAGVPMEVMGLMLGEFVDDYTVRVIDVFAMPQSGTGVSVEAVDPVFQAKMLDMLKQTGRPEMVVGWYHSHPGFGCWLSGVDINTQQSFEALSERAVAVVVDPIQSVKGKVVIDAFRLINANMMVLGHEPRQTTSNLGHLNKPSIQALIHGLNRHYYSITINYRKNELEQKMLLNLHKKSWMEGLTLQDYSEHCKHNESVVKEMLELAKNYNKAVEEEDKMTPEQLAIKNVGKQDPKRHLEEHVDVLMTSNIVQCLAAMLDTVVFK
# Scp-1 conf: Scp-1 phosphatase inhibitors, retest, confirmation, biochemical, colorimetric, single concentration; recombinant SCP-1 catalytic domain, phosphate release, malachite green absorbance; shares compounds with Scp1 inh; inhibition, % at 20 µM; 61% of 2,500 active; AID 540281, 2011;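 note: plate controls were DMSO with enzyme for no effect and buffer wells lacking enzyme for full effect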
# MG interference: colorimetric readout interference by compounds, confirmation, artefact control for Scp-1 inhibitor project, biochemical, single concentration; apparent inhibition (interference), % at 20 µM; 2,500 tested, under 10 active; Colorimetric interference counterscreen, malachite green absorbance 630 nm; shares compounds with Scp1 inh;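 note: compounds added after enzyme reaction finished so only phosphate colour detection is probed; plate controls were DMSO wells with completed Scp-1 reaction for no effect and substrate wells lacking enzyme for full effect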
# Scp1 DSF: Scp-1 binding by thermal shift, confirmation, orthogonal assay for Scp-1 inhibitor project, biophysical, differential scanning fluorimetry; shares compounds with Scp1 inh; 25% of 1,500 active; Recombinant SCP1, Sypro Orange thermal shift Tm; thermal shift relative to vanadate control, % at 40 µM;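 active = substances whose mean melting-temperature shift, as a percentage of the reference inhibitor's shift, reaches about 5.3%, limit read from the data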;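 note: 0% = Tm of DMSO wells and 100% = Tm with sodium orthovanadate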
# * hit, by the source's call; . = no result given. A selection: hits, their analogues and other compounds. The true share with any hit is near 2.3%.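 Rule for the calls, unless noted: active = inhibition of at least 30% at 20 µM; inactive = the rest.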
SMILES,LMPTP block,STEP block,SUMO1-SIM PPI,Scp1 inh,DNMT1 block,Rpn11 block,Scp-1 conf,MG interference,others
CN1/C(=C\C=N\NC(=O)c2cccnc2)C(C)(C)c2ccccc21,-1,0,-6,-3,-3,4,.,.,
COc1cc(C(=O)NC(=S)Nc2ccc3[nH]c(=O)[nH]c3c2)cc(OC)c1OC,2,1,10,-5,-3,0,.,.,
O=C(c1ccccc1NS(=O)(=O)c1cccc([N+](=O)[O-])c1)N1CCCC1,0,0,-10,-8,0,-5,.,.,
Cc1ccc(CN2CC(C(=O)Nc3ncc(C)s3)CC2=O)cc1 (configuration not stated),-1,1,0,51*,5,-5,2,-9,
CN(c1c[nH]c(=O)[nH]c1=O)C1CCCCC1,1,0,-3,-1,1,5,.,.,
CCCCN(C(=O)c1[nH]c(C)c(C(=O)OCC)c1C)c1c(N)n(CCCC)c(=O)[nH]c1=O,-1,0,-2,1,5,-2,.,.,
O=C(CSc1ccc(Br)cc1)Nc1ccc(N2CCOCC2)cc1,0,-1,0,1,29,4,.,.,
C[C@@H]1CN([C@@H](C)CO)C(=O)c2cc(NS(C)(=O)=O)ccc2O[C@@H]1CN(C)Cc1ccc(C(F)(F)F)cc1,0,-5,-5,58*,9,-4,15,-2,
O=c1cc(O)n(C2CCCCCC2)c(=O)[nH]1,1,0,3,-1,-6,15,.,.,
Nc1ccc(C(=O)Nc2ccc3c(O)cc(S(=O)(=O)O)cc3c2)cc1,21,3,20,53*,12,3,46*,-17,Scp1 DSF=11*
O=C(CCN1C(=O)/C(=C/c2ccc3c(c2)OCO3)SC1=S)NNC(=O)c1cccnc1,7,2,-12,62*,-2,13,46*,-9,Scp1 DSF=0
O=c1[nH]c(=S)[nH]c2sc3c(c12)CCCCCC3,2,4,3,11,0,3,.,.,
O=C(CN1C(=O)S/C(=C\c2ccc(O)c([N+](=O)[O-])c2)C1=O)Nc1ccc(N2CCOCC2)cc1,22,12,-12,62*,0,-7,60*,-2,Scp1 DSF=2
Cn1cc(/C=N/NC(=O)c2cc3cc(Br)ccc3o2)c2ccccc21,-1,4,-7,62*,9,5,-18,-15,
CN1C(=O)/C(=C/c2ccccc2OCc2ccc(C(=O)O)cc2)NC1=S,1,2,-8,-2,-2,2,.,.,
O=C(CCC1N=C2c3ccccc3N=C(SCC(=O)NCc3ccco3)N2C1=O)NCc1ccco1 (configuration not stated),0,2,3,83*,15,-3,69*,-15,Scp1 DSF=-17
COCCNC(=S)N=Nc1c(O)[nH]c2ccc([N+](=O)[O-])cc12,3,1,-13,-16,-6,1,.,.,
Cc1c(Cl)cccc1NC(=O)CCC(=O)NNC(=O)c1ccco1,2,-4,0,-4,3,0,.,.,
Cc1ccc(NC(=O)c2cc(-c3ccc(C)c(C)c3O)n[nH]2)cc1C,20,12,14,99*,15,2,67*,-5,Scp1 DSF=7.5*
Cc1ccc(-c2nc(NC(=O)CSc3ncn[nH]3)ns2)cc1,-1,3,-10,-11,25,-2,.,.,
O=C(COc1ccc(-n2cnnn2)cc1)Nc1cccc(Cl)c1Cl,22,11,6,69*,49,-20,68*,-11,Scp1 DSF=-17
O=C(c1ncn[nH]1)N1CCN(c2nc(-c3ccccc3)cs2)CC1,4,0,15,56*,21,1,39*,-1,Scp1 DSF=2
O=C(Nc1ccc2oc(-c3ccncc3)nc2c1)c1ccc2c(c1)OCCO2,34,15,34,100*,4,31,-11,-14,
C[C@H](CO)N1C[C@H](C)[C@@H](CN(C)C(=O)Nc2ccc(C(F)(F)F)cc2)Oc2ccc(NC(=O)C3CC3)cc2C1=O,1,1,1,56*,0,6,-3,-21,
CN(Cc1ccccc1)C(=O)C1CCN(S(=O)(=O)c2cc([N+](=O)[O-])ccc2Cl)CC1,0,-1,-26,-4,0,5,.,.,
CC(=O)c1ccc(NC(=O)CSc2nnc(-c3ccco3)c(-c3ccco3)n2)cc1,54*,10,43*,83*,47,-7,58*,-22,Scp1 DSF=9.4*
COc1ccc(-c2ccc3oc(-c4ccc(OC)cc4)c(C#CC4(O)CCCCC4)c3c2)cc1,5,0,7,73*,-13,19,42*,-26,Scp1 DSF=-2
CCOC(=O)c1ccc2c(c1)n(CC)c(/C=C/N(C)c1ccccc1)[n+]2CC,-2,2,-2,94*,5,1,97*,-1,Scp1 DSF=-18
O=C(Oc1ccccc1C(=O)N1CCOCC1)c1ccc(F)cc1,2,2,4,97*,0,0,0,-5,
C[N+](C)(C)CCCN(Cc1ccc2c(c1)OCO2)C(=O)NC1CCCCC1,-5,-4,2,91*,0,-41,79*,-19,Scp1 DSF=-27
